According to ChEMBL document CHEMBL1125111, “The synthesis and antibacterial activities of quinolones containing five- and six-membered heterocyclic substituents at the 7-position” (1990):
In brackets after ≈: the same amount, converted by molar mass.

Experiments:
Type in all cases: functional
Acinetobacter = assay: In vitro antibacterial activity against Acinetobacter CMX 669
Outline: (§1)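 Agar dilution MIC: strains grown overnight in brain-heart infusion broth at 36 °C; test compound stock 2000 µg/mL serially diluted 2-fold into BHI agar for final 200 to 0.005 µg/mL; plates inoculated with about 10⁴ organisms, incubated 36 °C for 18 h. MIC (µg/mL) taken as lowest concentration giving no visible growth; ciprofloxacin run side by side as reference.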

Escherichia coli = assay: In vitro antibacterial activity against Escherichia coli Juhl; outline: as §1
Klebsiella aerogenes = assay: In vitro antibacterial activity against Enterobacter aerogenes ATCC 13048; outline: as §1
Pseudomonas aeruginosa [1] = assay: In vitro antibacterial activity against Pseudomonas aeruginosa 5007; outline: as §1
Pseudomonas aeruginosa [2] = assay: In vitro antibacterial activity against Pseudomonas aeruginosa K799/WT; outline: as §1
Staphylococcus aureus [3] = assay: In vitro antibacterial activity against Staphylococcus aureus 45; outline: as §1
Staphylococcus aureus [4] = assay: In vitro antibacterial activity against Staphylococcus aureus CMX 686B; outline: as §1
[5] = system: Staphylococcus epidermidis; assay: In vitro antibacterial activity against Staphylococcus epidermidis 3519; outline: as §1
Streptococcus agalactiae = assay: In vitro antibacterial activity against Streptococcus agalactiae CMS 508; outline: as §1
Staphylococcus aureus [6] = assay: In vitro antibacterial activity against Staphylococcus aureus ATCC 6538P; outline: as §1
Streptococcus equinus = assay: In vitro antibacterial activity against Streptococcus bovis A5169; outline: as §1
Enterococcus faecium = assay: In vitro antibacterial activity against Streptococcus faecium ATCC 8043; outline: as §1
Streptococcus pyogenes = assay: In vitro antibacterial activity against Streptococcus pyogenes 930; outline: as §1
Klebsiella pneumoniae = assay: In vitro antibacterial activity against Klebsiella pneumoniae 8045; outline: as §1
Staphylococcus aureus [7] = assay: In vitro antibacterial activity against Staphylococcus aureus A5177; outline: as §1

MIC (Acinetobacter) | MIC (Escherichia coli) | MIC (Klebsiella aerogenes) | MIC (Pseudomonas aeruginosa [1]) | MIC (Pseudomonas aeruginosa [2]) | MIC (Staphylococcus aureus [3]) | MIC (Staphylococcus aureus [4]) | MIC [5] | MIC (Streptococcus agalactiae) | MIC (Staphylococcus aureus [6]) | MIC (Streptococcus equinus) | MIC (Enterococcus faecium) | MIC (Streptococcus pyogenes) | MIC (Klebsiella pneumoniae) | MIC (Staphylococcus aureus [7]) | Compound
> 100 µg/mL | 50 µg/mL (≈ 157 µM) | > 100 µg/mL | > 100 µg/mL | > 100 µg/mL | > 100 µg/mL | 50 µg/mL (≈ 157 µM) | > 100 µg/mL | > 100 µg/mL | 50 µg/mL (≈ 157 µM) | > 100 µg/mL | > 100 µg/mL | > 100 µg/mL | 25 µg/mL (≈ 78.5 µM) | > 100 µg/mL | CCn1cc(C(=O)O)c(=O)c2cc(F)c(C3=NCCCO3)cc21
> 100 µg/mL | 50 µg/mL (≈ 158 µM) | 50 µg/mL (≈ 158 µM) | > 100 µg/mL | > 100 µg/mL | 50 µg/mL (≈ 158 µM) | 12.5 µg/mL (≈ 39.4 µM) | 50 µg/mL (≈ 158 µM) | 100 µg/mL (≈ 315 µM) | 12.5 µg/mL (≈ 39.4 µM) | > 100 µg/mL | > 100 µg/mL | 100 µg/mL (≈ 315 µM) | 25 µg/mL (≈ 78.8 µM) | 25 µg/mL (≈ 78.8 µM) | CCn1cc(C(=O)O)c(=O)c2cc(F)c(-c3coc(N)n3)cc21
12.5 µg/mL (≈ 39.5 µM) | 6.2 µg/mL (≈ 19.6 µM) | 50 µg/mL (≈ 158 µM) | 50 µg/mL (≈ 158 µM) | 50 µg/mL (≈ 158 µM) | 3.1 µg/mL (≈ 9.8 µM) | 0.78 µg/mL (≈ 2.47 µM) | 3.1 µg/mL (≈ 9.8 µM) | 50 µg/mL (≈ 158 µM) | 1.56 µg/mL (≈ 4.93 µM) | 100 µg/mL (≈ 316 µM) | 100 µg/mL (≈ 316 µM) | 100 µg/mL (≈ 316 µM) | 3.1 µg/mL (≈ 9.8 µM) | 3.1 µg/mL (≈ 9.8 µM) | CCn1cc(C(=O)O)c(=O)c2cc(F)c(-c3coc(C)n3)cc21
> 100 µg/mL | > 100 µg/mL | > 100 µg/mL | > 100 µg/mL | > 100 µg/mL | > 100 µg/mL | > 100 µg/mL | > 100 µg/mL | > 100 µg/mL | > 100 µg/mL | > 100 µg/mL | > 100 µg/mL | > 100 µg/mL | > 100 µg/mL | > 100 µg/mL | CCn1cc(C(=O)O)c(=O)c2cc(F)c(C(=O)O)cc21
> 100 µg/mL | 50 µg/mL (≈ 155 µM) | > 100 µg/mL | > 100 µg/mL | > 100 µg/mL | > 100 µg/mL | > 100 µg/mL | > 100 µg/mL | > 100 µg/mL | > 100 µg/mL | > 100 µg/mL | > 100 µg/mL | > 100 µg/mL | 50 µg/mL (≈ 155 µM) | > 100 µg/mL | CCn1cc(C(=O)O)c(=O)c2cc(F)c(C(=O)NCCO)cc21
50 µg/mL (≈ 164 µM) | 12.5 µg/mL (≈ 41.1 µM) | 12.5 µg/mL (≈ 41.1 µM) | > 100 µg/mL | > 100 µg/mL | 50 µg/mL (≈ 164 µM) | 12.5 µg/mL (≈ 41.1 µM) | 50 µg/mL (≈ 164 µM) | > 100 µg/mL | 25 µg/mL (≈ 82.2 µM) | > 100 µg/mL | > 100 µg/mL | > 100 µg/mL | 6.2 µg/mL (≈ 20.4 µM) | 25 µg/mL (≈ 82.2 µM) | CCn1cc(C(=O)O)c(=O)c2cc(F)c(C3=NCCO3)cc21
25 µg/mL (≈ 79.3 µM) | 12.5 µg/mL (≈ 39.6 µM) | 12.5 µg/mL (≈ 39.6 µM) | > 100 µg/mL | > 100 µg/mL | 1.56 µg/mL (≈ 4.95 µM) | 0.78 µg/mL (≈ 2.47 µM) | 1.56 µg/mL (≈ 4.95 µM) | 50 µg/mL (≈ 159 µM) | 1.56 µg/mL (≈ 4.95 µM) | > 100 µg/mL | > 100 µg/mL | 50 µg/mL (≈ 159 µM) | 6.2 µg/mL (≈ 19.7 µM) | 1.56 µg/mL (≈ 4.95 µM) | CCn1cc(C(=O)O)c(=O)c2cc(F)c(-c3ccc(C)o3)cc21
> 100 µg/mL | > 100 µg/mL | > 100 µg/mL | > 100 µg/mL | > 100 µg/mL | 100 µg/mL (≈ 301 µM) | 12.5 µg/mL (≈ 37.6 µM) | 50 µg/mL (≈ 150 µM) | > 100 µg/mL | 25 µg/mL (≈ 75.2 µM) | > 100 µg/mL | > 100 µg/mL | > 100 µg/mL | 100 µg/mL (≈ 301 µM) | 25 µg/mL (≈ 75.2 µM) | CCn1cc(C(=O)O)c(=O)c2cc(F)c(C3=NC(C)(C)CO3)cc21
50 µg/mL (≈ 165 µM) | 12.5 µg/mL (≈ 41.4 µM) | 12.5 µg/mL (≈ 41.4 µM) | > 100 µg/mL | 100 µg/mL (≈ 331 µM) | 25 µg/mL (≈ 82.7 µM) | 6.2 µg/mL (≈ 20.5 µM) | 12.5 µg/mL (≈ 41.4 µM) | > 100 µg/mL | 6.2 µg/mL (≈ 20.5 µM) | > 100 µg/mL | > 100 µg/mL | > 100 µg/mL | 6.2 µg/mL (≈ 20.5 µM) | 12.5 µg/mL (≈ 41.4 µM) | CCn1cc(C(=O)O)c(=O)c2cc(F)c(-c3cocn3)cc21
> 100 µg/mL | 25 µg/mL | 50 µg/mL | > 100 µg/mL | > 100 µg/mL | 50 µg/mL | 12.5 µg/mL | 50 µg/mL | 50 µg/mL | 12.5 µg/mL | > 100 µg/mL | > 100 µg/mL | 50 µg/mL | 12.5 µg/mL | 25 µg/mL | CCn1cc(C(=O)O)c(=O)c2cc(F)c(-c3c[nH]cn3)cc21.Cl

Compound | MIC (Acinetobacter) | MIC (Escherichia coli) | MIC (Klebsiella aerogenes) | MIC (Pseudomonas aeruginosa [1]) | MIC (Pseudomonas aeruginosa [2]) | MIC (Staphylococcus aureus [3]) | MIC (Staphylococcus aureus [4]) | MIC [5] | MIC (Streptococcus agalactiae) | MIC (Staphylococcus aureus [6]) | MIC (Streptococcus equinus) | MIC (Enterococcus faecium) | MIC (Streptococcus pyogenes) | MIC (Klebsiella pneumoniae) | MIC (Staphylococcus aureus [7])
O=C(O)c1cn(C2CC2)c2cc(N3CCNCC3)c(F)cc2c1=O [CIPROFLOXACIN] | 0.78 µg/mL (≈ 2.35 µM) |  | 0.05 µg/mL (≈ 0.151 µM) | 0.2 µg/mL (≈ 0.604 µM) | 0.2 µg/mL (≈ 0.604 µM) | 1.56 µg/mL (≈ 4.71 µM) | 0.2 µg/mL (≈ 0.604 µM) | 0.39 µg/mL (≈ 1.18 µM) | 0.39 µg/mL (≈ 1.18 µM) | 0.1 µg/mL (≈ 0.302 µM) | 1.56 µg/mL (≈ 4.71 µM) | 0.39 µg/mL (≈ 1.18 µM) | 0.39 µg/mL (≈ 1.18 µM) | 0.02 µg/mL (≈ 0.0604 µM) | 0.39 µg/mL (≈ 1.18 µM)
